Results taken from PubChem BioAssay.
Activity calls are given as the source filed them.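 How the source made its calls: active means duplicate-averaged activation above buffer control mean plus 5 SD of those controls; inactive means the rest.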

Experiment: nonspecific flux increase, KCNQ1-free cells – parental CHO cells, counter-screen for KCNQ1 potentiator project (AID 493006);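 on activation: fluorescence ratio of max minus min over baseline after K+ and Tl+ depolarization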
Settings: parental CHO-K1 cells, FluxOR thallium flux, at 10 µM; stronger effect = higher value
Outline: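 Material: untransfected host CHO-K1 cells with FluxOR thallium dye. Timing: overnight 37 °C plating, 90 min RT dye, 20 min compound. Detection: kinetic FluxOR fluorescence, 10 s baseline, 110 s after stimulus. Read-out basis: max-minus-min fluorescence over baseline, percent of buffer-to-R-L3 span. Replicates: duplicate wells per compound, percent values averaged.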

Row | SMILES | outcome | activation
1 | C/C(Cl)=C\Cn1c(O)c(N=NC(N)=S)c2cc(Br)ccc21 | inactive | –
2 | Cc1ccccc1C([O-])=Nc1ccc[n+](-c2nc3ccccc3nc2NS(=O)(=O)c2ccccc2)c1 | inactive | –
3 | COc1ccc(-c2nc(CS(=O)CC(=O)NC3CCCC3)c(C)o2)cc1OC (stereo not given) | – | 168% (active)
4 | Cc1ccc(N2C(=O)N3[C@H](c4ccc(F)cc4)[C@@H]4C(=O)N(C5CCCCC5)C(=O)[C@@H]4[C@]3(Cc3ccccc3)C2=O)cc1 | inactive | –
5 | CCn1c(CSc2nc3ccccc3n2C)nc2ccccc21 | inactive | –
6 | CN(C)CCCC1(O)c2ccccc2C=Cc2ccccc21 | – | 139% (active)
7 | N#CC1=C(Nc2ccccc2)SC=C(c2ccc(Br)cc2)N=C1N1CCOCC1 | inactive | –
8 | O=C(NC(=S)Nc1nc2c(s1)CSc1ccccc1-2)c1ccccc1 | – | 170% (active)
9 | CC(C)Cc1c2c([nH]c(=S)c1C#N)CCCC2 | inactive | –
10 | Nc1c(Cl)cc(C2=NCCn3nc4cc(C(F)(F)F)ccc4c32)cc1Cl | inactive | –
11 | COc1ccc(/C=N\NC(=S)SCN2C(=O)C3CCC(C)(C2=O)C3(C)C)cc1 (stereo not given) | inactive | –
12 | C1=Nc2ccccc2CN1c1ccccc1 | inactive | –
13 | Cc1ccc(-c2cc(C(=O)NCc3ccccn3)c3ccccc3n2)cc1C | inactive | –
14 | COc1ccc(S(=O)(=O)NCCCN2CCOCC2)cc1F | inactive | –
15 | O=C(NC(=S)Nc1ccccc1N1CCCC1)c1ccc([N+](=O)[O-])cc1 | – | 161% (active)
16 | CC(c1ccccc1C(O)(c1ccccc1)c1ccccc1)N(C)C (stereo not given) | inactive | –
17 | COc1ccc(/C=C2/S/C(=N/N=C3\CC4CCC3(C)C4(C)C)NC2=O)cc1 (stereo not given) | inactive | –
18 | Cc1cccc(NC(=O)Nc2ccc(OCc3ccccc3)cc2)n1 | inactive | –
19 | Cc1nn(CC2CC2)c(=O)n1-c1ccc(F)cc1 | inactive | –
20 | CC1CCc2sc3nc(N4CCN(CCO)CC4)n4ncnc4c3c2C1 (stereo not given) | – | 510% (active)

Row | SMILES | outcome | activation
21 | CCSc1nnc(NC(=O)C2C3C=CC(C3)C2C(=O)O)s1 (stereo not given) | inactive | –
22 | COc1ccc(NC(=S)NC(=O)c2csnn2)cc1 | – | 213% (active)
23 | COc1ccc(CCNC(=O)c2c(C)nc3ccccn23)cc1 | inactive | –
24 | COc1ccccc1CNC(=O)c1oc2ccc(S(=O)(=O)N3CCOCC3)cc2c1C | inactive | –
25 | CC(C)(C)NC(=O)C(=O)NNC(=O)C12CC3CC(CC(C3)C1)C2 | – | 178% (active)
26 | OCCN1CCN(C2CCC(c3ccc(F)cc3)c3ccc(F)cc32)CC1 (stereo not given) | inactive | –
27 | Cc1cc(C(=O)CSc2nnc(N)s2)c(C)n1C1CC1 | inactive | –
28 | O=C(NCc1ccco1)c1ccc(=O)oc1 | inactive | –
29 | COc1ccc2c(-c3ccccc3)cc(=S)[nH]c2c1 | – | 210% (active)
30 | CCOC(=O)c1c(NC(=S)NC)sc2c1CC(C)(C)SC2 | – | 498% (active)
31 | CCOc1ccc(-n2cc(-c3ccccc3)c3c(=S)nc[nH]c32)cc1 | – | 337% (active)
32 | O=C(N/N=C/c1cccnc1)c1ccco1 | inactive | –
33 | COc1ccc(CCC(=O)NCCOc2ccc(C)cc2)cc1 | inactive | –
34 | S=c1[nH]cnc2sc(-c3ccccc3)cc12 | – | 520% (active)
35 | CCCCCc1ccc(C(=O)CCCC)c(=S)[nH]1 | – | 277% (active)
36 | O=Cc1cc2ccccc2nc1SCCCF | inactive | –
37 | Cn1nc(SCC(=O)O)sc1=S | inactive | –
38 | CC(=O)c1c(-c2ccccc2)c2cc([N+](=O)[O-])ccc2[nH]c1=O | inactive | –
39 | COCCn1c(=S)[nH]c2sc3c(c2c1=O)CCC(C)C3 (stereo not given) | – | 541% (active)
40 | Cc1ccc(C(=O)CC(=O)c2cccc(F)c2)c(O)c1 | – | 156% (active)
